Laboratory results taken from ChEMBL document CHEMBL1909519, “L-Proline anchored multicomponent synthesis of novel pyrido[2,3-a]carbazoles; investigation of in vitro antimicrobial, antioxidant, cytotoxicity and structure activity relationship studies” (Eur J Med Chem, 2011).
In brackets after ≈: the same amount, converted by molar mass.

Assays:
[1] = tested on: Staphylococcus aureus; assay: Antibacterial activity against Staphylococcus aureus at 25 ug/ml after 24 hrs by agar disk diffusion assay; assay type: functional; conditions: read-out: DIZ
Outline: (§1)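 Agar well diffusion on nutrient agar against Gram-positive clinical isolates (PSG Hospital, Coimbatore). Compounds in DMSO tested at 0 (control), 25, 50, 75, 100; DMSO as solvent and negative control; ciprofloxacin ([…]) as positive control. Plates incubated 37 ± 2 °C, 24 h; zone of inhibition diameter read in mm.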

[2] = tested on: Enterococcus faecalis; assay: Antibacterial activity against Enterococcus faecalis at 25 ug/ml after 24 hrs by agar disk diffusion assay; assay type: functional; conditions: read-out: DIZ; outline: as §1
[3] = tested on: Escherichia coli; assay: Antibacterial activity against Escherichia coli at 25 ug/ml after 24 hrs by agar disk diffusion assay; assay type: functional; conditions: read-out: DIZ
Outline: (§2)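 Gram-negative clinical isolates (PSG Hospital, Coimbatore) tested by agar well diffusion on nutrient agar. Compounds dissolved in DMSO at 0 (control), 25, 50, 75, 100; DMSO was the negative control and ciprofloxacin ([…]) the positive control. Incubation 37 ± 2 °C for 24 h, then inhibition zone diameter measured in mm.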

[4] = tested on: Klebsiella pneumoniae; assay: Antibacterial activity against Klebsiella pneumoniae at 25 ug/ml after 24 hrs by agar disk diffusion assay; assay type: functional; conditions: read-out: DIZ; outline: as §2
[5] = tested on: Aspergillus niger; assay: Antifungal activity against Aspergillus niger at 25 ug/ml after 48 hrs by agar disk diffusion assay; assay type: functional; conditions: read-out: DIZ
Outline: (§3)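 Fungal isolates (PSG Hospital, Coimbatore) grown on Sabouraud dextrose agar; agar well diffusion with compounds in DMSO at 0 (control), 25, 50, 75, 100. DMSO negative control, fluconazole ([…]) positive control. Plates held 28 ± 2 °C for 48 h; zone of inhibition diameter recorded in mm.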

[6] = tested on: Candida albicans; assay: Antifungal activity against Candida albicans at 25 ug/ml after 48 hrs by agar disk diffusion assay; assay type: functional; conditions: read-out: DIZ; outline: as §3
[7] = tested on: Staphylococcus aureus; assay: Antibacterial activity against Staphylococcus aureus after 24 hrs by agar disk diffusion assay; assay type: functional; outline: as §1
[8] = tested on: Enterococcus faecalis; assay: Antibacterial activity against Enterococcus faecalis after 24 hrs by agar disk diffusion assay; assay type: functional; outline: as §1
[9] = tested on: Escherichia coli; assay: Antibacterial activity against Escherichia coli after 24 hrs by agar disk diffusion assay; assay type: functional; outline: as §2
[10] = tested on: Klebsiella pneumoniae; assay: Antibacterial activity against Klebsiella pneumoniae after 24 hrs by agar disk diffusion assay; assay type: functional; outline: as §2
[11] = tested on: Aspergillus niger; assay: Antifungal activity against Aspergillus niger after 48 hrs by agar disk diffusion assay; assay type: functional; outline: as §3
[12] = tested on: Candida albicans; assay: Antifungal activity against Candida albicans after 48 hrs by agar disk diffusion assay; assay type: functional; outline: as §3
[13] = tested on: A549; assay: Cytotoxicity against human A549 cells after 48 hrs by SRB assay; assay type: functional, cell-based; conditions: A549, 48 h
Outline: (§4)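 Cells in RPMI-1640 with 10% heat-inactivated FBS, 1 mM NaHCO3, 2 mM L-glutamine, 37 °C, 5% CO2; seeded (B16F10 5 × 10⁴ cells/mL, others 1 × 10⁵ cells/mL), 24 h, then compounds in DMSO at 1.56–50 for 48 h, triplicate wells. TCA fixation, SRB staining 30 min, tris extraction, OD 520 nm; IC50 by linear regression, mean ± SD of three independent experiments; cisplatin positive control.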

[14] = tested on: B16-F10; assay: Cytotoxicity against mouse B16F10 cells after 48 hrs by SRB assay; assay type: functional, cell-based; conditions: B16-F10, 48 h; outline: as §4
[15] = tested on: HCT-15; assay: Cytotoxicity against human HCT15 cells after 48 hrs by SRB assay; assay type: functional, cell-based; conditions: HCT-15, 48 h; outline: as §4
[16] = Cytotoxicity against human SK-MEL-12 cells after 48 hrs by SRB assay; assay type: functional, cell-based; outline: as §4
[17] = tested on: SK-OV-3; assay: Cytotoxicity against human SKOV3 cells after 48 hrs by SRB assay; assay type: functional, cell-based; conditions: SK-OV-3, 48 h; outline: as §4
[18] = tested on: Radical scavenging activity; assay: Antioxidant activity assessed as DPPH radical scavenging activity after 30 mins by micro plate reader; assay type: functional
Outline: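 DPPH assay: various compound concentrations brought to volume with ethanol, mixed with 0.1 mM ethanolic DPPH alongside vitamin C standard; shaken 30 min at 24 °C, absorbance read at 517 nm; concentration giving 50% decrease determined.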

[19] = tested on: A549; assay: Ratio of cisplatin IC50 to compound IC50 for human A549 cells; assay type: functional
[20] = tested on: HCT-15; assay: Ratio of cisplatin IC50 to compound IC50 for human HCT15 cells; assay type: functional
[21] = species: Homo sapiens; assay: Ratio of cisplatin IC50 to compound IC50 for human SK-MEL-12; assay type: functional
[22] = tested on: Staphylococcus aureus; assay: Antibacterial activity against Staphylococcus aureus at 50 ug/ml after 24 hrs by agar disk diffusion assay; assay type: functional; conditions: read-out: DIZ; outline: as §1
[23] = tested on: Enterococcus faecalis; assay: Antibacterial activity against Enterococcus faecalis at 50 ug/ml after 24 hrs by agar disk diffusion assay; assay type: functional; conditions: read-out: DIZ; outline: as §1
[24] = tested on: Escherichia coli; assay: Antibacterial activity against Escherichia coli at 50 ug/ml after 24 hrs by agar disk diffusion assay; assay type: functional; conditions: read-out: DIZ; outline: as §2
[25] = tested on: Klebsiella pneumoniae; assay: Antibacterial activity against Klebsiella pneumoniae at 50 ug/ml after 24 hrs by agar disk diffusion assay; assay type: functional; conditions: read-out: DIZ; outline: as §2
[26] = tested on: Aspergillus niger; assay: Antifungal activity against Aspergillus niger at 50 ug/ml after 48 hrs by agar disk diffusion assay; assay type: functional; conditions: read-out: DIZ; outline: as §3
[27] = tested on: Candida albicans; assay: Antifungal activity against Candida albicans at 50 ug/ml after 48 hrs by agar disk diffusion assay; assay type: functional; conditions: read-out: DIZ; outline: as §3
[28] = tested on: Staphylococcus aureus; assay: Antibacterial activity against Staphylococcus aureus at 100 ug/ml after 24 hrs by agar disk diffusion assay; assay type: functional; conditions: read-out: DIZ; outline: as §1
[29] = tested on: Enterococcus faecalis; assay: Antibacterial activity against Enterococcus faecalis at 100 ug/ml after 24 hrs by agar disk diffusion assay; assay type: functional; conditions: read-out: DIZ; outline: as §1
[30] = tested on: Escherichia coli; assay: Antibacterial activity against Escherichia coli at 100 ug/ml after 24 hrs by agar disk diffusion assay; assay type: functional; conditions: read-out: DIZ; outline: as §2
[31] = tested on: Klebsiella pneumoniae; assay: Antibacterial activity against Klebsiella pneumoniae at 100 ug/ml after 24 hrs by agar disk diffusion assay; assay type: functional; conditions: read-out: DIZ; outline: as §2
[32] = tested on: Aspergillus niger; assay: Antifungal activity against Aspergillus niger at 100 ug/ml after 48 hrs by agar disk diffusion assay; assay type: functional; conditions: read-out: DIZ; outline: as §3
[33] = tested on: Candida albicans; assay: Antifungal activity against Candida albicans at 100 ug/ml after 48 hrs by agar disk diffusion assay; assay type: functional; conditions: read-out: DIZ; outline: as §3
[34] = Cytotoxicity against human SK-MEL-12 cells up to 50 ug/ml after 48 hrs by SRB assay; assay type: functional, cell-based; outline: as §4
[35] = tested on: SK-OV-3; assay: Cytotoxicity against human SKOV3 cells up to 50 ug/ml after 48 hrs by SRB assay; assay type: functional, cell-based; outline: as §4

Row | MIC [7] [µg/mL] | MIC [8] [µg/mL] | MIC [9] [µg/mL] | MIC [10] [µg/mL] | MIC [11] [µg/mL] | MIC [12] [µg/mL] | IC50 [18] [µg/mL] | Structure (SMILES) | IC50 [13] [µg/mL] | IC50 [14] [µg/mL] | IC50 [15] [µg/mL] | IC50 [16] [µg/mL] | IC50 [17] [µg/mL] | zone of inhibition at 50 µg/mL [22] [mm] | zone of inhibition at 50 µg/mL [23] [mm] | zone of inhibition at 50 µg/mL [24] [mm] | zone of inhibition at 50 µg/mL [25] [mm] | zone of inhibition at 50 µg/mL [26] [mm] | zone of inhibition at 50 µg/mL [27] [mm] | IC50 [35] | further results
1 | 25 (≈ 57.4 µM) | 25 (≈ 57.4 µM) | 25 (≈ 57.4 µM) | 25 (≈ 57.4 µM) | > 100 | > 100 | 163.07 (≈ 374 µM) | Cc1ccc2[nH]c3c(c2c1)CCc1c-3nc(N)c(C#N)c1-c1cc2ccccc2nc1Cl | 3.72 (≈ 8.53 µM) | 5.89 (≈ 13.5 µM) | 4.43 (≈ 10.2 µM) | 4.48 (≈ 10.3 µM) | 21.9 (≈ 50.3 µM) |  |  |  |  |  |  |  | zone of inhibition at 25 µg/mL [1]: 25 mm; zone of inhibition at 25 µg/mL [2]: 24 mm; zone of inhibition at 25 µg/mL [3]: 23 mm; zone of inhibition at 25 µg/mL [4]: 25 mm; zone of inhibition at 25 µg/mL [5]: 6 mm; zone of inhibition at 25 µg/mL [6]: 10 mm; Ratio IC50 [19]: 1.51; Ratio IC50 [20]: 1.79; Ratio IC50 [21]: 2.32
2 | 50 (≈ 142 µM) | 50 (≈ 142 µM) | 50 (≈ 142 µM) | 50 (≈ 142 µM) | > 100 | > 100 | 511.24 (≈ 1450 µM) | Cc1ccc2[nH]c3c(c2c1)CCc1c-3nc(N)c(C#N)c1-c1cccnc1 | 16.1 (≈ 45.9 µM) | 13.7 (≈ 39 µM) | 47.6 (≈ 136 µM) | 16.6 (≈ 47.3 µM) | 10.6 (≈ 30.1 µM) | 20 | 20 | 19 | 18 | 3 | 5 |  | 
3 |  |  |  |  |  |  | 45.94 (≈ 261 µM) | O=C1O[C@H]([C@@H](O)CO)C(O)=C1O [ASCORBIC ACID] |  |  |  |  |  |  |  |  |  |  |  |  | 
4 | 100 (≈ 285 µM) | 100 (≈ 285 µM) | 100 (≈ 285 µM) | 100 (≈ 285 µM) | > 100 | > 100 | 205.5 (≈ 586 µM) | Cc1ccc2[nH]c3c(c2c1)CCc1c-3nc(N)c(C#N)c1-c1ccccc1 | 49.2 (≈ 141 µM) | 47.6 (≈ 136 µM) | 44.9 (≈ 128 µM) |  |  |  |  |  |  |  |  | Not Active | zone of inhibition at 100 µg/mL [28]: 12 mm; zone of inhibition at 100 µg/mL [29]: 14 mm; zone of inhibition at 100 µg/mL [30]: 16 mm; zone of inhibition at 100 µg/mL [31]: 15 mm; zone of inhibition at 100 µg/mL [32]: 4 mm; zone of inhibition at 100 µg/mL [33]: 3 mm; IC50 [34]: Not Active
5 | 50 (≈ 125 µM) | 50 (≈ 125 µM) | 50 (≈ 125 µM) | 50 (≈ 125 µM) | > 100 | > 100 | 210.34 (≈ 528 µM) | CCOC(=O)c1c(N)nc2c(c1-c1cccnc1)CCc1c-2[nH]c2ccc(C)cc12 | 43.7 (≈ 110 µM) | 29.4 (≈ 73.8 µM) | 33.8 (≈ 84.8 µM) | 24.9 (≈ 62.5 µM) |  | 19 | 17 | 20 | 21 | 4 | 9 | Not Active | 
